An excerpt weighted towards active compounds, which were near 3.8% of everything screened.
ANO1 activ – TMEM16A chloride channel activators or potentiators, primary screen, cell-based, HTS. HEK293 TMEM16A/YFP-H148Q/I152L, iodide quench fluorescence; stronger effect = lower value. B-score at 10 µM. actives 0.3% (n = 340,000). AID 623877, 2012;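 active means fluorescence-ratio B-score plate-corrected deviation score at least 3 library SD below zero, with starting fluorescence score within 5 deviations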;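 further: channel opened by trigger with iodide after compound preincubation; score built on the fluorescence ratio of max minus min over baseline; more negative score means more quench and so TMEM16A activation or potentiation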
Target sequence (Q8BHY3 whole entry, looked up): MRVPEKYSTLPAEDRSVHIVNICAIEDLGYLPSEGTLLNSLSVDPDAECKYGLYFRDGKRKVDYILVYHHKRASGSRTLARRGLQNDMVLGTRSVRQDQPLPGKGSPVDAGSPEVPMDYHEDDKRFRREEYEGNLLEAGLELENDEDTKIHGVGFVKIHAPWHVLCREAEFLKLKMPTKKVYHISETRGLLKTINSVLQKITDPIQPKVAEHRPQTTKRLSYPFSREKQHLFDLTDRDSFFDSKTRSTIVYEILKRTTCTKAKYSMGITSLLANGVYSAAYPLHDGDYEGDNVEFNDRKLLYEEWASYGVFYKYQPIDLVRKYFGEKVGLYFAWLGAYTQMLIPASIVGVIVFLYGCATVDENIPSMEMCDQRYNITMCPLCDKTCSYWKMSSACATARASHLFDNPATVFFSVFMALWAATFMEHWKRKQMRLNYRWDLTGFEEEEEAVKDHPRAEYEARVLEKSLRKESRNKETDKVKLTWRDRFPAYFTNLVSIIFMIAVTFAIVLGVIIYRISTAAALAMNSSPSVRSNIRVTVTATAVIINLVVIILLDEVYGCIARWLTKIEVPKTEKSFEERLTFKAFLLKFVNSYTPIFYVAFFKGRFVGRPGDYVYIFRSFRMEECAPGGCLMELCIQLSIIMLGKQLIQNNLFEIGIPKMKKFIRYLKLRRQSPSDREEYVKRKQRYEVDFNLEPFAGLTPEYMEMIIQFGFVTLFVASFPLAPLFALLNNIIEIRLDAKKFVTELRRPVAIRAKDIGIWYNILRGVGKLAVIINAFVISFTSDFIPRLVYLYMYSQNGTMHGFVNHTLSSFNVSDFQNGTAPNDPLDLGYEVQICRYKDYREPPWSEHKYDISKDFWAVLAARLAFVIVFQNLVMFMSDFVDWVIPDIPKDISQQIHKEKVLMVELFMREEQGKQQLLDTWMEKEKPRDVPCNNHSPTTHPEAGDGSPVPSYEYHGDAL
MC4R antag cAMP – MC4R antagonists of cAMP signaling, primary screen, cell-based, TR-FRET, antagonist arm of biased-ligand search; Melanocortin receptor 4 (Homo sapiens), P32245; MC4R-expressing cells, MTII-stimulated cAMP, LANCE TR-FRET; inhibition, % at 6.5 µM; actives 0.48% (n = 360,000); AID 540295, 2011;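 active means inhibition above its plate's cutoff, the mean of tested wells on that plate plus 3 SD, cut at about 29% in these data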;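 further: 0% = Melanotan II alone and 100% = Melanotan II plus saturating MCL0020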
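Assay system: human MC4R-expressing U2OS cells; reagent: Melanotan II stimulation of cells; dosing: 6.5 µM single dose; timing: compound 30 min, challenge 1 h, detection 1 h; signal: TR-FRET cAMP assay; replicates: one well per compound, no replicates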
ANO1 block – TMEM16A chloride channel inhibitors, primary screen, cell-based, HTS | Anoctamin-1 (Mus musculus), Q8BHY3 | normalized B-score (activity score, 25-100; higher = stronger inhibition) at 10 µM | actives 1.2% (n = 310,000) | HEK293 TMEM16A/YFP iodide influx fluorescence, ionomycin;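 active means ratio plate-corrected score three or more library SD toward inhibition, starting fluorescence score within five deviations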;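 further: score derived from kinetic fluorescence span divided by baseline fluorescence per well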
CSC inhib – cancer stem cell viability inhibitors, primary screen, luminescence; actives 1.1% (n = 300,000); inhibition, % at 7.5 µM; cancer stem cell-like cells viability; AID 2717, 2010; in the data active means inhibition above about 75%; tested in HMLE shEcad cells
Beta cell apopt – inhibitors of cytokine-induced beta cell apoptosis, primary screen, luminescence; INS-1E cytokine-induced death, ATP luminescence, 48 h; percent of positive-control rescue, neutral wells zero; protection from apoptosis, % (no concentration beside the values); actives 0.8% (n = 300,000); AID 435005, 2010;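 active means Every replicate reaches about 75%, or at least half do and their mean reaches it too, limit read from the data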;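 further: 0% = cytokine-treated negative control wells and 100% = positive control rescue; higher means more ATP so stronger rescue from cytokine killing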
MC4R ag barr – MC4R agonists recruiting beta-arrestin, primary screen, cell-based, luminescence, agonist arm of biased-ligand search; Melanocortin receptor 4 (Homo sapiens), P32245; AID 540308, 2011; activation, % at 8.9 µM; actives 0.98% (n = 360,000); U2OS MC4R beta-arrestin complementation; percent of melanotan II response, DMSO zero;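 active means activation above a per-plate cutoff, the mean activation of sample wells on that plate plus 3 SD, cut at about 8% in these data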
MC4R barr conf – MC4R beta-arrestin agonists, retest, confirmation, cell-based, luminescence, U2OS | shares compounds with MC4R ag barr | U2OS MC4R beta-arrestin recruitment; scaled DMSO 0%, Melanotan II 100% | activation, % at 8.9 µM | actives 31% (n = 2,400) | AID 602192, 2012;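 active means mean activation across replicates above the hit cutoff set in the earlier primary screen, cut at about 8% in these data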
MOR DOR agonist – agonists of MOR-DOR heterodimerization, counter-screen for MC4R biased agonist project, cell-based, luminescence. shares compounds with MC4R ag barr. U2OS PathHunter beta-arrestin, beta-gal luminescence; percent of deltorphin B response, DMSO zero. activation, % at 9.2 µM. actives 5.8% (n = 2,400). AID 602194, 2012;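 active means mean activation across replicates exceeds the hit threshold derived in the earlier primary screen, cut at about 18% in these data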;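 further: 100% = deltorphin B at 0.9 µM final and 0% = DMSO alone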
* = called active by the depositor; i = inactive; ? = inconclusive; . = not tested or not shown.

SMILES	ANO1 activ	MC4R antag cAMP	ANO1 block	CSC inhib	Beta cell apopt	MC4R ag barr	MC4R barr conf	MOR DOR agonist
Cc1ccc(C(=O)N/C(=C\c2ccc(-c3ccc(Br)cc3)o2)C(=O)NCCCN(C)C)cc1	-8.16*	12.3	i	?	100.4*	11.3*	9.1*	9.5
Cc1ccc(C(C)C)c(OCCNCCc2ccccc2)c1	i	-5.7	i	55.7	35.9	9.9*	8.1	9.6
CCc1ccc(OCCNc2cc(N3CCNC(C)C3)ccc2[N+](=O)[O-])cc1 (centres undefined)	i	-2.9	.	.	24.7	11.4*	23.4*	16.9
Cc1cc(NC(=O)CSc2nc3c(c(=O)n(C)c(=O)n3C)n2C(C)C)no1	.	-25.8	i	-1.6	-4.8	16.3*	0.1	2.2
CCN(Cc1ccncc1)C(=O)c1cc(COc2c(F)cccc2F)on1	i	0.3	i	-4.5	-1.1	-1.0	.	.
COc1ccc(C2CC(c3ccccc3)=NN2C(=O)c2cccs2)cc1 (centres undefined)	i	1.5	i	13.0	0.6	4.9	.	.
Cc1nc2c(ccc3nc(NC(=O)c4ccc5c(c4)OCCO5)sc32)s1	i	6.2	i	.	.	11.1*	-2.8	4.9
CCc1ccc(NC(=O)CSc2nnc(-c3n[nH]c4ccccc34)n2-c2ccccc2)cc1	i	3.8	i	6.4	7.5	10.0*	5.2	8.7
COc1cc(C2C(C(=O)c3cc4ccccc4o3)=C(O)C(=O)N2CCN2CCOCC2)ccc1OCCC(C)C (centres undefined)	i	12.7	.	.	.	-2.0	.	.
CC(NC(=O)COC(=O)c1cc(S(=O)(=O)N2CCOCC2)ccc1F)c1ccccc1 (centres undefined)	i	2.7	.	5.9	-6.3	-2.4	.	.
Cc1ccccc1OCc1nc2ccccc2c(=O)n1/N=C/c1c[nH]c2ccccc12	i	-2.6	i	12.4	6.8	28.5*	8.2	6.0
O=C(O)c1nn(CCOc2ccc(Cl)cc2Cl)c(=O)c2ccccc12	i	0.4	i	-13.0	-6.2	17.7*	0.5	5.8
O=C(Nc1cccc(Cl)c1)N1CCN(C/C=C/c2ccccc2)CC1	i	5.2	i	2.4	-1.0	9.6*	5.7	6.5
COc1cccc2cc(C(=O)c3ccc([N+](=O)[O-])cc3)oc12	i	4.9	i	.	0.3	19.9*	0.5	6.0
Cc1ccccc1CNc1ccc(C(CC(N)=O)NC(=O)c2ccc(Br)cc2)cc1[N+](=O)[O-] (centres undefined)	i	0.8	i	110.5*	90.5*	15.7*	0.8	2.4
COC(=O)c1oc2ccc(Br)cc2c1NC(=O)c1ccccc1	i	-9.3	i	9.1	9.2	29.7*	16.3*	4.3
O=C1CCc2cc(S(=O)(=O)Nc3ccccc3)cc3c2N1CCC3	i	6.9	i	-6.8	2.8	0.3	.	.
CN1C(=O)N(CC(=O)Nc2ccc3c(c2)OCO3)C(=O)C12CCCCC2	.	10.0	.	.	.	-1.7	.	.
CSc1ccccc1OCc1cc(C(=O)NC2CCc3ccccc32)no1 (centres undefined)	i	-7.1	i	9.8	1.1	64.2*	9.5*	7.7
Cc1ccc(C(=O)NCC(=O)Nc2cccc(C(F)(F)F)c2)cc1	i	9.6	i	-0.2	0.8	15.4*	-1.0	2.7
Clc1ccc2c(c1)C(N1CCNCC1)Cc1ccccc1S2 (centres undefined)	i	-7.3	25*	-6.0	27.0	10.3*	18.6*	22.7*
CCCC(=O)N1CCCC(C(=O)c2cccc(OC(C)C)c2)C1 (centres undefined)	i	10.0	i	0.1	-3.4	-1.4	.	.

From PubChem BioAssay
